This is an account of results in article PMC6463402 (Current Radiopharmaceuticals, 2019).

One data set addresses Aβ. The settings on record: cited from earlier work.
For data set [1] the following is noted: cited from earlier work.
For a further data set, the system named is APPSwe/PS1dE9 mice. Put plainly: PET/CT imaging, transgenic mice. It counts as in vivo. The settings on record: static PET at 30 min, n=3, no statistical significance. A digest of the protocol: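 Male APPSwe/PS1dE9 transgenic mice (aged 12 months) and male C57BL/6 controls (aged 13 months) under isoflurane received 30-37 MBq i.v. via tail vein. PET/CT images were fused with a brain-template atlas to give regional values. In static images, regional SUV was normalised to brain stem (n=3). Transgenic and control regions were compared by Student's t-test, α=0.05.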

A further data set relates to C57BL/6 mice. The data set is described as follows: PET/CT imaging, control healthy mice. It counts as in vivo. The conditions noted are these: wild-type mice, i.v. A digest of the protocol:
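Male C57BL/6 controls (aged 13 months), anaesthetised with 4-5% isoflurane (1-2% maintenance), received 30-37 MBq via lateral tail vein. Dynamic PET ran 120 min, framed 10x2 min, 5x5 min and 5x15 min, with CT at 45 kVp for anatomy. Decay-corrected PET was fused with CT and an MRI mouse brain template holding predefined brain regions of interest.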

Data set [2] in a line: Biodistribution study and non-compartmental pharmacokinetics. The settings on record: i.v. It counts as in vivo, Balb/C mice. A digest of the protocol:
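Thirty healthy male Balb/C mice (10-12 weeks, 28.5±2.0 g) in 6 groups of 5 received 20-40 MBq i.v. via lateral tail vein. Blood was collected and mice were killed at 5, 15, 30, 45, 70 and 180 min. Organs were removed, washed with saline, dried and weighed, and radioactivity was well-counted. Plasma PK parameters came from non-compartmental analysis, reported as mean and standard deviation.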

For a further data set, the target named is Aβ plaques (Homo sapiens, UniProt P05067). The data set is described as follows: In vitro binding assays with Aβ plaques. The arrangement: species or system 3xTg-AD mice.
Sequence of Aβ plaques (P05067 672-713): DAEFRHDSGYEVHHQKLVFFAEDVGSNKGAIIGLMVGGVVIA
A further data set can be described thus: Protein binding assay. It counts as in vitro ADME. The conditions noted are these: human plasma, gel filtration. The gist of the method:
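Human plasma (1 mL) with 100 μL radiotracer was incubated at 37 °C for 120 min. At 30, 60 and 120 min, 50 μL was applied to pre-spun G-50 size-exclusion spin columns, left 2 min, and centrifuged 2 min at 3300 rpm, 4 °C. Column (free) and eluate (bound) activity were gamma-counted. The blank used 0.1 M phosphate buffer instead of plasma, at 120 min.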
For orientation: In gel filtration, larger molecules generally elute earlier.

A short description of the next data set: Stability in plasma. It counts as in vitro ADME, human. The conditions noted are these: 2 h incubation at 37 °C.
Data set [3] in a line: Lipophilicity, n-octanol/phosphate buffer partition coefficient. The settings on record: n-octanol/phosphate buffer 0.1 mol/L, pH 7.4; mean of two batches in triplicate. It counts as physicochemical.
A short description of data set [4]: Stability in the final formulation. It counts as physicochemical. The conditions noted are these: 6 h, room temperature. A digest of the protocol: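 Three samples of the formulated tracer, a filtered ethanol/saline formulation with phosphate and Tween 80, were held at room temperature. Each was analysed at 0, 1, 2, 3, 4, 5 and 6 h by radio-HPLC on C18 with MeCN:H2O 75:25 at 1 mL/min, using UV 215 nm and gamma detectors. Radiochemical purity was taken as the tracer peak area relative to total radioactivity.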

[5] abbreviates: plasma of healthy Balb/C male mice, NCA.
[6] abbreviates: brain serial sections of 3xTg-AD mice.

Like-named read-outs stand apart in the source and are kept apart here.

By Kd is commonly meant the free concentration of one partner at which half of the binding sites on the other are occupied at equilibrium, for simple one-to-one binding. Regarding `CNc1ccc(/C=C/c2ccc(OCCOCCOCCF)nc2)cc1` [[^18F]Florbetapir, AV-45], the Kd at Aβ (AD brain homogenates ref 62) was 3.72 nM.

Broadly, the Log P is a log measure of how a compound divides between an organic and an aqueous phase. On to `CNc1ccc(/C=C/c2ccc(OCCOCCOCCF)cc2)cc1` [[^18F]Florbetaben, BAY94-9172], for which, at Aβ (AD brain homogenates ref 60), the Kd was 16 nM. The lipophilicity (Log P) in [1] was 2.41 [65].

Broadly, the Vss is a proportionality between amount in the body and measured concentration, not a real space. A high value points to wide distribution into tissue. Consider `COc1ccc2cc(CCC[18F])ccc2c1` [[^18F]Amylovis, 2-(3-[^18F]fluoropropyl)-6-methoxynaphthalene], for which, in the data set with APPSwe/PS1dE9 mice, the “uptake in cortex, transgenic vs control healthy mice (SUVr to brain stem)” value is listed as “slightly incremented uptake”. For the same compound, the “time of maximum activity in brain (dynamic PET)” value with C57BL/6 mice came to 2 min. For the same compound, in [2] (healthy Balb/C mice), the bone uptake result was “relatively high bone uptake”; the “uptake in kidneys and liver” value is given as “high uptake values”. Further, the “brain uptake (washout/clearance)” value in data set [2] (healthy Balb/C mice, 60 min) was 0.11±0.03 %ID/g. Also, in data set [2] (setting [5]), the “T1/2 (plasma)” value stood at 37 ± 10 min, the Vss is 10.3 ± 2.9 mL and the Vss/kg came to 0.372 ± 0.11 L/kg. In addition, the affinity at Aβ plaques, expressed as Kd, was 0.16 nM. In addition, at Aβ plaques (setting [6]), the Bmax was determined as 119.4 nM, the “fold higher BP than [^11C]PIB” value amounted to 3 folds and the “fold higher affinity for Aβ plaques compared with [^11C]PIB” value came to 6 fold. Further, the “plasma protein binding (PPB)” value in the data set “Protein binding assay” is recorded as “high PPB percentage”. Further, in the data set “Stability in plasma”, the “stability in fresh human plasma” value was “not degraded”. Also, in data set [3], the “log Poct/PBS” value is 2.46 ± 0.06. In addition, in data set [4], the “stability (radiochemical purity) of final formulation” value is reported as “did not significantly change”.

Regarding `CNc1ccc(-c2nc3ccc(O)cc3s2)cc1F` [[^18F]Flutemetamol, GE-067], the Kd on Aβ (AD brain homogenates ref 59) was 6.7 nM. Also, the “Log P” value in data set [1] is 1.7 [64].
